ChEMBL document CHEMBL1135709, “2,6-Di(omega-aminoalkyl)-2,5,6,7-tetrahydropyrazolo[3,4,5-mn]pyrimido[5,6,1-de]acridine-5,7-diones: novel, potent, cytotoxic, and DNA-binding agents” (J Med Chem, 2002)

How the values were obtained:
Calf thymus DNA = experiment: CT-DNA binding required to produce a 50% drop in fluorescence of DNA-bound ethidium.; assay type: nucleic-acid assay; details: Bos taurus
In short: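 Ethidium displacement from calf thymus DNA in 10 mM Na2HPO4, 10 mM NaH2PO4, 1 mM EDTA, pH 7.0, containing 1.26 μM ethidium bromide and 1 μM CT-DNA. Drug added serially from ~5 mM DMSO stock; 20 °C; fluorescence excitation 546 nm, emission 595 nm. C50 = drug concentration lowering DNA-bound ethidium fluorescence by 50%, mean of three determinations.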

HT-29 = experiment: In vitro cytotoxic potency against HT-29 (human colon adenocarcinoma) cell line.; assay type: functional, cell-based
LoVo [1] = experiment: Cytotoxicity activity on LoVo/Dx human adenocarcinoma cell line after 144 hr of drug exposure; assay type: functional, cell-based
In short: (§1)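 LoVo (sensitive) and LoVo/Dx (resistant) human colon adenocarcinoma cells seeded at 2.5 × 10^5 cells/mL medium; drug solutions added to culture.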

LoVo [2] = experiment: Cytotoxicity activity on LoVo human adenocarcinoma cell line after 1 hr of drug exposure; assay type: functional, cell-based
In short: (§2)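 LoVo (sensitive) and LoVo/Dx (resistant) human colon adenocarcinoma cells seeded at 2.5 × 10^5 cells/mL medium; drug solutions added to culture. IC50 = drug concentration inhibiting cell growth by 50%, assays in triplicate.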

LoVo [3] = experiment: Cytotoxicity activity on LoVo human adenocarcinoma cell line after 144 hr of drug exposure; assay type: functional, cell-based; in short: as §1
LoVo [4] = experiment: Cytotoxicity activity on LoVo/Dx human adenocarcinoma cell line after 1 hr of drug exposure; assay type: functional, cell-based; in short: as §2
OVCAR-4 [5] = experiment: Percent growth of NCI cell line, ovarian: OVCAR-4 exposed for 48 hr at 10e-6 concentration; assay type: functional, Homo sapiens
In short: (§3)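 NCI panel cell lines exposed 48 h to 10^-8, 10^-6 and 10^-4 M drug; read-out is percent growth at each concentration.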

DU-145 [6] = experiment: Percent growth of NCI cell line, prostate: DU-145 exposed for 48 hr at 10e-6 concentration; assay type: functional, Homo sapiens; in short: as §3
786-0 [7] = experiment: Percent growth of NCI cell line, renal: 786-0 exposed for 48 hr at 10e-8 concentration; assay type: functional, Homo sapiens; in short: as §3
[8] = Percent growth of NCI cell line, leucemia K562 exposed for 48 hr at 10e-4 concentration; assay type: functional, Homo sapiens; in short: as §3
MCF7 [9] = experiment: Percent growth of NCI cell line, breast: MCF-7 exposed for 48 hr at 10e-4 concentration; assay type: functional, Homo sapiens; in short: as §3
DU-145 [10] = experiment: Percent growth of NCI cell line, prostate: DU-145 exposed for 48 hr at 10e-8 concentration; assay type: functional, Homo sapiens; in short: as §3
786-0 [11] = experiment: Percent growth of NCI cell line, renal: 786-0 exposed for 48 hr at 10e-4 concentration; assay type: functional, Homo sapiens; in short: as §3
SNB-19 [12] = experiment: Percent growth of NCI cell line, CNS: SNB-19 exposed for 48 hr at 10e-4 concentration; assay type: functional, Homo sapiens; in short: as §3
[13] = Percent growth of NCI cell line, leucemia K562 exposed for 48 hr at 10e-8 concentration; assay type: functional, Homo sapiens; in short: as §3
HCT-15 [14] = experiment: Percent growth of NCI cell line, colon: HCT-15 exposed for 48 hr at 10e-6 concentration; assay type: functional, Homo sapiens; in short: as §3
OVCAR-4 [15] = experiment: Percent growth of NCI cell line, ovarian: OVCAR-4 exposed for 48 hr at 10e-8 concentration; assay type: functional, Homo sapiens; in short: as §3
MCF7 [16] = experiment: Percent growth of NCI cell line, breast: MCF-7 exposed for 48 hr at 10e-6 concentration; assay type: functional, Homo sapiens; in short: as §3
SNB-19 [17] = experiment: Percent growth of NCI cell line, CNS: SNB-19 exposed for 48 hr at 10e-6 concentration; assay type: functional, Homo sapiens; in short: as §3
NCI-H460 [18] = experiment: Percent growth of NCI cell line, lung-nsc: NCI-H460 exposed for 48 hr at 10e-8 concentration; assay type: functional, Homo sapiens; in short: as §3
MCF7 [19] = experiment: Percent growth of NCI cell line, breast: MCF-7 exposed for 48 hr at 10e-8 concentration; assay type: functional, Homo sapiens; in short: as §3
LOX IMVI [20] = experiment: Percent growth of NCI cell line, melanoma: LOX IMVI exposed for 48 hr at 10e-6 concentration; assay type: functional, Homo sapiens; in short: as §3
SNB-19 [21] = experiment: Percent growth of NCI cell line, CNS: SNB-19 exposed for 48 hr at 10e-8 concentration; assay type: functional, Homo sapiens; in short: as §3
NCI-H460 [22] = experiment: Percent growth of NCI cell line, lung-nsc: NCI-H460 exposed for 48 hr at 10e-4 concentration; assay type: functional, Homo sapiens; in short: as §3
OVCAR-4 [23] = experiment: Percent growth of NCI cell line, ovarian: OVCAR-4 exposed for 48 hr at 10e-4 concentration; assay type: functional, Homo sapiens; in short: as §3
NCI-H460 [24] = experiment: Percent growth of NCI cell line, lung-nsc: NCI-H460 exposed for 48 hr at 10e-6 concentration; assay type: functional, Homo sapiens; in short: as §3
HCT-15 [25] = experiment: Percent growth of NCI cell line, colon: HCT-15 exposed for 48 hr at 10e-8 concentration; assay type: functional, Homo sapiens; in short: as §3
DU-145 [26] = experiment: Percent growth of NCI cell line, prostate: DU-145 exposed for 48 hr at 10e-4 concentration; assay type: functional, Homo sapiens; in short: as §3
HCT-15 [27] = experiment: Percent growth of NCI cell line, colon: HCT-15 exposed for 48 hr at 10e-4 concentration; assay type: functional, Homo sapiens; in short: as §3
786-0 [28] = experiment: Percent growth of NCI cell line, renal: 786-0 exposed for 48 hr at 10e-6 concentration; assay type: functional, Homo sapiens; in short: as §3
LOX IMVI [29] = experiment: Percent growth of NCI cell line, melanoma: LOX IMVI exposed for 48 hr at 10e-8 concentration; assay type: functional, Homo sapiens; in short: as §3
LOX IMVI [30] = experiment: Percent growth of NCI cell line, melanoma: LOX IMVI exposed for 48 hr at 10e-4 concentration; assay type: functional, Homo sapiens; in short: as §3
[31] = Percent growth of NCI cell line, leucemia K562 exposed for 48 hr at 10e-6 concentration; assay type: functional, Homo sapiens; in short: as §3

With COc1ccc2c(c1)c1nn(CCCN(C)C)c3ccc4c(=O)n(CCN(C)C)c(=O)n2c4c13 as the compound, how does the C50 (Calf thymus DNA) read?
The C50 was 0.037 µM.

What about the IC50 (HT-29) of the same compound?
The IC50 was 37 nM.

With COc1cccc2c1C(=O)c1c(O)c3c(c(O)c1C2=O)C[C@@](O)(C(=O)CO)C[C@@H]3O[C@H]1C[C@H](N)[C@H](O)[C@H](C)O1 [DOXORUBICIN] as the compound, how does the IC50 (LoVo [1]) read?
Its IC50 is 2400 nM.

And the IC50 (LoVo [2])?
The IC50 was 860 nM.

And the IC50 (LoVo [3])?
The IC50 was 24 nM.

What about the IC50 (LoVo [4]) of the same compound?
Its IC50 is 9700 nM.

With CN(C)CCn1c(=O)c2ccc3c4c(nn3CCN3CCCC3)c3cc([N+](=O)[O-])ccc3n(c1=O)c24 as the compound, how does the C50 (Calf thymus DNA) read?
The C50 was 0.048 µM.

What about the IC50 (HT-29) of the same compound?
The IC50 was 1.4 nM.

With CCN(CC)CCn1c(=O)c2ccc3c4c(nn3CCN(CC)CC)c3ccccc3n(c1=O)c24 as the compound, how does the C50 (Calf thymus DNA) read?
Its C50 is 0.051 µM.

And the IC50 (HT-29)?
The IC50 was 29 nM.

Which C50 (Calf thymus DNA) does the source give for CN(C)CCn1c(=O)c2ccc3c4c(nn3CCN3CCCCC3)c3ccccc3n(c1=O)c24 here?
Its C50 is 0.05 µM.

And the IC50 (HT-29)?
Its IC50 is 4.1 nM.

Which Growth (OVCAR-4 [5]) does the source give for COc1ccc2c(c1)c1nn(CCN(C)C)c3ccc4c(=O)n(CCN(C)C)c(=O)n2c4c13 here?
Its Growth is -73%.

What about the Growth (DU-145 [6]) of the same compound?
The Growth was -11%.

And the Growth (786-0 [7])?
The Growth was 28%.

And the Growth [8]?
The Growth was -81%.

And the IC50 (LoVo [1])?
Its IC50 is 1.8 nM.

What about the Growth (MCF7 [9]) of the same compound?
The Growth was -89%.

And the Growth (DU-145 [10])?
The Growth was 54%.

And the Growth (786-0 [11])?
Its Growth is -96%.

What about the IC50 (LoVo [2]) of the same compound?
Its IC50 is 290 nM.

What about the Growth (SNB-19 [12]) of the same compound?
Its Growth is -62%.

What about the Growth [13] of the same compound?
The Growth was 47%.

What about the Growth (HCT-15 [14]) of the same compound?
The Growth was -31%.

What about the Growth (OVCAR-4 [15]) of the same compound?
The Growth was 40%.

And the Growth (MCF7 [16])?
Its Growth is -27%.

And the Growth (SNB-19 [17])?
The Growth was -15%.

What about the Growth (NCI-H460 [18]) of the same compound?
The Growth was 9%.

What about the Growth (MCF7 [19]) of the same compound?
The Growth was 49%.

What about the Growth (LOX IMVI [20]) of the same compound?
Its Growth is -19%.

What about the IC50 (LoVo [3]) of the same compound?
Its IC50 is 13 nM.

What about the Growth (SNB-19 [21]) of the same compound?
Its Growth is 62%.

And the IC50 (LoVo [4])?
The IC50 was 140 nM.

And the Growth (NCI-H460 [22])?
Its Growth is -95%.

And the Growth (OVCAR-4 [23])?
Its Growth is -82%.

And the C50 (Calf thymus DNA)?
The C50 was 0.052 µM.

And the Growth (NCI-H460 [24])?
Its Growth is -60%.

What about the Growth (HCT-15 [25]) of the same compound?
Its Growth is 36%.

And the Growth (DU-145 [26])?
The Growth was -77%.

And the IC50 (HT-29)?
The IC50 was 11 nM.

And the Growth (HCT-15 [27])?
Its Growth is -80%.

And the Growth (786-0 [28])?
Its Growth is -26%.

And the Growth (LOX IMVI [29])?
Its Growth is 62%.

And the Growth (LOX IMVI [30])?
Its Growth is -80%.

And the Growth [31]?
Its Growth is -14%.

For CN(C)CCn1c(=O)c2ccc3c4c(nn3CCN3CCCC3)c3ccccc3n(c1=O)c24, which C50 (Calf thymus DNA) is on record?
Its C50 is 0.049 µM.

And the IC50 (HT-29)?
Its IC50 is 9.2 nM.

With CN(C)CCCn1c(=O)c2ccc3c4c(nn3CCN(C)C)c3ccccc3n(c1=O)c24 as the compound, how does the C50 (Calf thymus DNA) read?
Its C50 is 0.12 µM.

And the IC50 (HT-29)?
Its IC50 is 37 nM.

Which results are given for CN(C)CCCn1c(=O)c2ccc3c4c(nn3CCCN(C)C)c3ccccc3n(c1=O)c24?
C50 (Calf thymus DNA): 0.56 µM; IC50 (HT-29): 135 nM
